In the library only some 2.8% were active in any assay of this set; here they are far more common.
MC4R antag cAMP – human MC4R antagonism in cAMP assay; inhibition, % at 6.5 µM; P32245; 360,000 tested, 0.48% active; MC4R-expressing cells, MTII-stimulated cAMP, LANCE TR-FRET;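 active = inhibition above its plate's cutoff, the mean of tested wells on that plate plus 3 SD, cut at about 29% in these data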;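 note: 0% = Melanotan II alone and 100% = Melanotan II plus saturating MCL0020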
Target sequence (P32245 whole entry, looked up): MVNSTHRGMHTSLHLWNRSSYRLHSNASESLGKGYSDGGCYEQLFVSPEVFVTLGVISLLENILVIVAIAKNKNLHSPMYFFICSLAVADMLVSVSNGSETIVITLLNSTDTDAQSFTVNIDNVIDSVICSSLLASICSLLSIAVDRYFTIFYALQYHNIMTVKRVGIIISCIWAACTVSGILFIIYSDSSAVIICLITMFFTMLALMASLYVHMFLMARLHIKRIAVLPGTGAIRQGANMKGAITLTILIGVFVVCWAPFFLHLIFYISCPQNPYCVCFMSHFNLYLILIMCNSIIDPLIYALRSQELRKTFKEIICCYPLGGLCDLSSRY
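material = U2OS cells stably expressing human melanocortin 4 receptor (MC4R) | also added = Melanotan II challenge | dosing = single nominal compound dose of 6.5 µM | detection = TR-FRET with Eu-cAMP and labeled anti-cAMP, 671 nm | replication = singlicate | timing = compound 30 min, challenge 1 h, detection 1 h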
MC4R barr agon – agonists of human melanocortin 4 receptor (MC4R) beta-arrestin | P32245 | U2OS MC4R beta-arrestin complementation, luminescence; percent of melanotan II response, DMSO zero | activation, % at 8.9 µM | 360,000 tested, 0.98% active | AID 540308;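 active = activation above a per-plate cutoff, the mean activation of sample wells on that plate plus 3 SD, cut at about 8% in these data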
HTR2A ag – activates the mouse 5-HT2A serotonin receptor | activation, % at 7.6 µM | CHO-K1 mHTR2A beta-arrestin complementation, luminescence; percent of 30 µM serotonin response | 360,000 tested, 0.66% active | P35363;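 active = activation above a run cutoff, the mean activation of all tested compounds plus 3 SD, cut at about 14% in these data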;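 note: 0% = plate median of compound wells and 100% = 30 µM serotonin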
EBI2 antag – EBI2 (human) antagonism. P32249. EBI2 beta-arrestin recruitment, luminescence, 7a,25-OHC stimulated. inhibition, % at 5 µM. 360,000 tested, 0.81% active; in the data active = inhibition above about 38%;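 note: enzyme fragment complementation signal reports receptor beta-arrestin coupling in cells; 0% = agonist plus DMSO wells and 100% = wells without agonist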
U2OS cAMP counter – counter-screen for MC4R antagonists: nonselective cAMP signaling inhibitors; shares compounds with MC4R antag cAMP; parental U2OS, forskolin cAMP, LANCE TR-FRET; inhibition, % at 6.5 µM; 1,600 tested, 26% active; AID 602193;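 active = mean inhibition over triplicates above the low-control well mean plus 3 SD, set per campaign, cut at about 13% in these data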;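 note: signal is single emission at 671 nm which falls as cellular cAMP rises; 0% = forskolin-stimulated wells and 100% = buffer without forskolin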
MC4R cAMP antag – human MC4R cAMP antagonism confirmation | shares compounds with MC4R antag cAMP | MC4R-expressing cells, MTII-stimulated cAMP, TR-FRET | inhibition, % at 6.5 µM | 1,600 tested, 27% active; in the data active = inhibition above about 29%;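 note: 0% = agonist stimulated wells alone and 100% = agonist stimulated wells plus saturating reference antagonist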
Numbers without * were called inactive; · = no result given; + = active, no number.

SMILES	MC4R antag cAMP	MC4R barr agon	HTR2A ag	EBI2 antag	U2OS cAMP counter	MC4R cAMP antag
CC(OC(=O)/C(C#N)=C/c1ccc(N(C)C)cc1)C(=O)NCc1ccco1 (stereo not given)	73.4*	-2.2	-3.4	-0.6	41.2*	77.7*
CCN(CC(=O)Nc1ccc(Cl)c(S(=O)(=O)N(C)C)c1)CC(=O)NC(C)C	29.7*	0.5	-1.3	-0.5	1.0	-14.7
CC1CCC/C(=N\NS(=O)(=O)c2ccccc2)C1 (stereo not given)	37.5*	2.4	3.4	-7.7	-1.0	-0.8
CN(C(=O)COC(=O)CNC(=O)c1ccc(Cl)cc1Cl)c1ccccc1	30.0*	-0.8	-1.7	5.0	12.5	23.1
COc1ccc(C(=O)/C=C/C(=O)N(CC(=O)NC2CCCCC2)Cc2ccccc2)c(O)c1	39.9*	-1.7	-4.6	16.1	4.7	10.5
O=C(NCc1ccccc1)C(c1ccc(C(F)(F)F)cc1)n1c(=O)c(-c2cc3ccccc3[nH]2)nc2ccccc21 (stereo not given)	·	·	-3.2	8.4	·	·
CC(C)N(Cc1ccccc1)C(=O)COC(=O)c1cnc(Cl)c(Cl)c1	45.3*	-3.5	-0.7	9.9	33.2*	52.3*
COc1ncnc2c1ncn2CCCN(CCCc1ccccc1)CCCn1cnc2c(OC)ncnc21	2.4	0.4	-2.1	-8.6	·	·
COC(=O)c1ccc2nc(-c3ccc(OC)c(OC)c3)c(CC3CCCCC3)n2c1	·	·	0.7	9.3	·	·
CCCCNC(=O)c1nc(-c2ccncc2)oc1-c1ccccc1	·	·	-2.5	2.5	·	·
COCc1c(C(=O)OCC(=O)c2c(N)n(CC(C)C)c(=O)n(C)c2=O)oc2ccccc12	7.0	0.1	-0.8	12.3	·	·
CCOC(=O)c1cnc2ccc(OCC)cc2c1NCc1ccccc1OC	47.5*	1.7	-1.0	25.1	16.4*	47.6*
Cc1ccc(/C=N/n2c(C)cc(C)c(C#N)c2=O)cc1	11.3	-0.2	-2.3	-4.4	·	·
O=C1/C(=C\c2ccco2)SC(=S)N1c1ccccc1	-1.6	3.7	3.9	14.6	·	·
Cc1ccc(-c2cc(NC(=O)CCl)n(-c3ccccc3)n2)cc1	25.6	0.8	0.5	10.0	·	·
O=C(CC1C(=O)NCCN1CC1CCCCC1)NCc1cccc(F)c1F (stereo not given)	29.5*	2.6	2.2	7.7	0.5	-1.4
Cc1ccc(S(=O)(=O)N2[C@@H](c3ccc(C(C)(C)C)cc3)C(C(=O)O)=CC[C@H]2c2ccc(Cl)cc2)cc1	8.4	6.0	2.5	-0.7	·	·
Cc1ccc(C)c(N2CCN(C(C(=O)NC3CCCC3)C(C)C)CC2)c1 (stereo not given)	·	·	-2.3	-3.4	·	·
CCOc1ccc(-c2nnc3ccc(SCC(=O)N4CCCCC4)nn23)cc1	0.4	-1.7	2.2	1.3	·	·
O=C(NCC(c1cccs1)N1CCOCC1)c1ccccc1NS(=O)(=O)c1ccc(Cl)c([N+](=O)[O-])c1 (stereo not given)	29.5*	0.1	9.4	-3.0	4.2	4.7
O=C(COC(=O)CNS(=O)(=O)c1c(Cl)cccc1Cl)Nc1ccccc1Sc1ccccc1	32.1*	0.1	-4.1	-4.5	18.4*	37.2*
CCOc1ccc(/C=C/C(=O)N2CCOCC2)cc1OC	-9.6	0.5	2.6	6.7	·	·
CCCCC(=O)Nc1ccc(C(=O)N(CC)c2ccccc2C)cc1	30.2*	0.9	-0.7	4.5	2.1	-8.7
CC(=O)N1c2ccc(S(=O)(=O)NCCC(=O)Nc3ccc(C)c(F)c3)cc2CC1C (stereo not given)	5.3	-3.0	0.8	-8.1	·	·
CCOc1ccc(OCC(O)CNC2CCN(Cc3ccccc3)CC2)cc1 (stereo not given)	4.8	1.6	0.5	31.9	·	·
SMILES	MC4R antag cAMP	MC4R barr agon	HTR2A ag	EBI2 antag	U2OS cAMP counter	MC4R cAMP antag
COC(=O)C(Cc1ccc(O)cc1)NC(=O)C1CCN(S(=O)(=O)c2ccc(C)cc2)CC1 (stereo not given)	29.8*	-1.3	1.3	4.8	17.7*	31.3*
CSc1ccc(CN2CCC2(C)C(=O)NC2CCc3ccccc32)cc1 (stereo not given)	-0.6	0.1	-5.9	19.8	·	·
CCCCCCCCN1C(=O)[C@H](CC(=O)NCc2cccs2)C[C@@]2(C(=O)OC)CCCCC=C12	·	·	-6.9	25.9	·	·
O=C(O)c1cccnc1SCC(=O)C12CC3CC(CC(C3)C1)C2	11.2	-0.7	-0.2	-13.2	·	·
COc1ccc(S(=O)(=O)N(C)C[C@@H]2OCc3cn(nn3)CCCC(=O)N([C@@H](C)CO)C[C@H]2C)cc1	11.2	2.3	0.1	-5.0	·	·
COc1ccc(-c2nc3c(c(=O)c4ccccc4n3C)c(=O)n2Cc2ccccc2)cc1	8.9	0.4	2.2	-2.7	·	·
CC(C)(C)NC(=O)NC(=O)COC(=O)CNC(=O)c1cc(Cl)cc([N+](=O)[O-])c1	29.6*	-5.5	5.2	-7.1	10.7	11.8
O=C(COC(=O)c1cnc(Cl)c(Cl)c1)NCc1cccs1	36.0*	-1.6	-0.6	0.6	21.7*	34.8*
NS(=O)(=O)c1c(Sc2ccccc2C(=O)O)ccc2ccccc12	37.0*	0.1	2.2	2.8	16.7*	37.7*
COc1ccc(C2=NOC3(CC(=O)N(c4ccc(F)cc4)C3=O)C2)cc1 (stereo not given)	29.3*	1.7	1.4	-8.8	1.8	-5.9
Cc1ccc(Cl)cc1NC(=S)N1CCC(c2ccccc2)C1 (stereo not given)	30.5*	-0.8	-5.2	-6.7	-1.1	-4.5
CC1CCC/C(=N\NC(=O)Nc2ccccc2)C1 (stereo not given)	22.8	-0.8	-2.8	-6.0	·	·
CCCC1=NN2C(=N)/C(=C\c3cc(C)n(-c4cc(C)cc(C)c4)c3C)C(=O)N=C2S1	30.4*	2.1	1.4	3.4	-0.7	-19.9
CC(C)C1CC(CCNCc2ccc3c(c2)OCO3)(c2ccccc2)CCO1 (stereo not given)	33.5*	2.6	3.6	2.2	0.1	40.8*
CC(C)C#Cc1cnc2c(c1)C(=O)N([C@H](C)CO)C[C@@H](C)[C@H](CN(C)C(=O)Nc1ccccc1F)O2	0.2	0.2	4.3	-3.1	·	·
Cc1cc(C(O)c2ncc(-c3ccccc3)[nH]2)ccc1F (stereo not given)	-6.0	1.1	4.3	6.8	·	·
COC(=O)COc1ccc(NS(=O)(=O)c2cccc([N+](=O)[O-])c2)cc1	30.8*	-2.3	-0.1	8.5	22.3*	43.2*
Cc1cccc(OCC(=O)NCC(=O)N/N=C/c2ccccc2)c1	-5.0	0.0	6.8	40.4	·	·
N#Cc1c(SC(C(=O)O)c2ccccc2)nc2c(c1-c1cccs1)CCCC2 (stereo not given)	31.0*	-0.7	0.2	-4.9	18.0*	27.0
CCOC(=O)CCC(=O)Nc1ccc(S(=O)(=O)N2CCc3ccccc32)cc1	31.9*	-0.3	11.1	0.2	9.0	22.7
